These results are taken from ChEMBL document CHEMBL4411269, “Required Immunoproteasome Subunit Inhibition Profile for Anti-Inflammatory Efficacy and Clinical Candidate KZR-616 ((2 S,3 R)- N-(( S)-3-(Cyclopent-1-en-1-yl)-1-(( R)-2-methyloxiran-2-yl)-1-oxopropan-2-yl)-3-hydroxy-3-(4-methoxyphenyl)-2-(( S)-2-(2-morpholinoacetamido)propanamido)propenamide)” (J Med Chem, 2018).

SMILES strings stand for the structures. Activity calls are given as the source filed them. The calls are words filed in the database; no cut-off is given here. Some results are limits rather than exact numbers.

Series [1] relates to PBMC. In words: Antiinflammatory activity in human PBMC assessed as reduction in anti-CD3/CD28 antibody-stimulated IFN-gamma expression at 250 nM preincubated for 1 hr followed by anti-CD3/CD28 antibody stimulation measured after 24 hrs in presence of KZR-504 by ELISA. In kind it is functional, cell-based. An outline of the steps:
(§1)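 Healthy-donor PBMC, thawed from cryopreservation, 250 000 cells/well in RPMI 1640/5% FBS. Pretreated 1 h at 37 °C with compound alone or combined (0.1% DMSO final), washed 4 times, then stimulated 24 h with anti-CD3 and anti-CD28 antibodies. TNFα and IFNγ in supernatants by electrochemiluminescent ELISA; expressed relative to DMSO-treated controls (n = 6).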
(In general: An ELISA detects its analyte on a solid surface through an enzyme-linked reagent.)

Series [2] is filed under the species Mus musculus. In words: Selectivity ratio of IC50 for proteosome beta 5 in mouse A20 cells to IC50 for LMP7 in mouse A20 cells. Format: cell-based. An outline of the steps:
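Mouse A20 B-cell lymphoma cell lysate (1 mg/mL, hypotonic 20 mM Tris pH 8, 5 mM EDTA) treated with serially diluted compound for 1 h at 25 °C. Then 5 μM biotinylated active-site probe for 2 h at 25 °C, guanidine denaturation and streptavidin bead capture. Subunit-specific antibody and HRP chemiluminescence, signal normalized to protein, IC50 from percent activity versus DMSO controls.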

For series [3], the system named is PBMC. Nature of the series: Cytotoxicity in human PBMC assessed as reduction in cell viability at 125 nM relative to control. Format: cell-based. As to conditions: 0.125 µM.
The nature of series [4]: Clearance in Balb/c mouse at 2 mg/kg, iv. In kind it is ADME, organism-based. The settings on record: in vivo. In a few lines:
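Female BALB/c mice aged 7−8 weeks, given 2 mg/kg iv in 25% PEG300/WFI. Cardiac blood taken at 2, 5, 10, 20, 30, 60 and 120 min postdose into sodium heparin and processed to plasma (n = 3/time point). Proteins precipitated with acetonitrile; drug measured by LC−MS/MS. Noncompartmental analysis of mean concentrations at nominal times and target doses.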

For series [5], the system named is PBMC. Nature of the series: Antiinflammatory activity in human PBMC assessed as reduction in anti-CD3/CD28 antibody-stimulated TNF-alpha expression at 125 nM preincubated for 1 hr followed by anti-CD3/CD28 antibody stimulation measured after 24 hrs by ELISA. Format: functional, cell-based. In a few lines:
as §1

Series [6] has as its system PBMC. In words: Antiinflammatory activity in human PBMC assessed as reduction in anti-CD3/CD28 antibody-stimulated TNF-alpha expression at 125 nM preincubated for 1 hr followed by anti-CD3/CD28 antibody stimulation measured after 24 hrs in presence of KZR-504 by ELISA. Format: functional, cell-based. An outline of the steps:
as §1

Series [7] has as its system Mus musculus. Nature of the series: In vivo inhibition of LMP2 in Balb/c mouse splenocytes at 20 mg/kg, iv followed by dosing repeat on day 6, 8, 11, 13 and 15 and co-treated with 5 mg/kg, iv KZR-504 and measured on 1 hr post last dose. Format: functional, organism-based. An outline of the steps: (§2)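 BALB/c mice dosed iv bolus in 10% sulfobutyl ether−β-cyclodextrin/10 mM sodium citrate pH 3.5; tissues taken 1 h after administration. Splenocytes strained and red cells lysed; kidney frozen, then bead-homogenized. Hypotonic lysate (20 mM Tris pH 8, 5 mM EDTA) at 1 mg/mL (spleen) or 5 mg/mL (kidney) run in the ProCISE active-site ELISA. Background-subtracted, protein-normalized activity relative to vehicle animals; n = 3.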

The subject of series [8] is Mus musculus. Nature of the series: In vivo inhibition of MECL-1 in Balb/c mouse splenocytes at 20 mg/kg, iv followed by dosing repeat on day 6, 8, 11, 13 and 15 and co-treated with 5 mg/kg, iv KZR-504 and measured on 1 hr post last dose. In kind it is functional, organism-based. In a few lines: as §2
Series [9] relates to Mus musculus. In words: In vivo inhibition of proteosome beta 5 in Balb/c mouse kidney at 20 mg/kg, iv followed by dosing repeat on day 6, 8, 11, 13 and 15 and co-treated with 5 mg/kg, iv KZR-504 and measured on 1 hr post last dose. Format: functional, organism-based. In a few lines: as §2
The target of series [10] is T1, Proteasome subunit beta type-9 (Homo sapiens) (UniProt P28065).
T1 sequence (whole entry): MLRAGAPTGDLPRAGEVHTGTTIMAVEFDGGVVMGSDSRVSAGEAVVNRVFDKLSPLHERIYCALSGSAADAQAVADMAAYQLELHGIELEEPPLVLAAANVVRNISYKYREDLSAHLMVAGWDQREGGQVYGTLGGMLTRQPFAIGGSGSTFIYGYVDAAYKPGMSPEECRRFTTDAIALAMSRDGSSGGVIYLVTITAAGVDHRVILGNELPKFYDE
In words: Inhibition of LMP2 in human PBMC at 125 nM by ELISA.

The target of series [11] is T2, Proteasome subunit beta type-8 (Homo sapiens) (UniProt P28062).
T2 sequence (whole entry): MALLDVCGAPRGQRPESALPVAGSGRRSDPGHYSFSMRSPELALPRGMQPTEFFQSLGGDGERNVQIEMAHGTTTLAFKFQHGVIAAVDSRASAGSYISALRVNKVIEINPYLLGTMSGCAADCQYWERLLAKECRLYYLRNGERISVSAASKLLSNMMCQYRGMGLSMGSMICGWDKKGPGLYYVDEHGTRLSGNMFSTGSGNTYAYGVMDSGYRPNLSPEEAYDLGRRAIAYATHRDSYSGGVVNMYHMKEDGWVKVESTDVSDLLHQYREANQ
In words: Inhibition of LMP7 in human PBMC at 125 nM in presence of KZR-504 by ELISA. An outline of the steps:
(§3)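 Cryopreserved healthy-donor human PBMC in RPMI 1640 with 5% heat-inactivated FBS, exposed to compound (0.1% DMSO final) for 1 h at 37 °C, 5% CO2, then washed. Subunit-specific active-site occupancy read by ProCISE: biotinylated active-site probe binding, denaturation, streptavidin capture, subunit-specific antibody and HRP chemiluminescence. Signal normalized to protein and expressed relative to DMSO controls.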

The target in series [12] is T1, Proteasome subunit beta type-9 (Homo sapiens). In words: Inhibition of LMP2 in human PBMC at 125 nM in presence of KZR-504 by ELISA.
Series [13] has as its target T3, Proteasome subunit beta type-10 (Homo sapiens) (UniProt P40306).
T3 sequence (whole entry): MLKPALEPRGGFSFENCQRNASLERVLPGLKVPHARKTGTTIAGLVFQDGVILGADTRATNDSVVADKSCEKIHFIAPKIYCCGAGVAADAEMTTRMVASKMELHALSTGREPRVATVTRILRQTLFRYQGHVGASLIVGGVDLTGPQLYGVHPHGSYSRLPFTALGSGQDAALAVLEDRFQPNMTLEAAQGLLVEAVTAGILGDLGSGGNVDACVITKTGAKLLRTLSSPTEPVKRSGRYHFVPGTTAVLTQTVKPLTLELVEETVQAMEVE
In words: Inhibition of MECL1 in human PBMC at 125 nM in presence of KZR-504 by ELISA. In a few lines:
as §3

Series [14] in a line: Toxicity in Balb/c mouse assessed as change in body weight at 20 mg/kg, iv followed by dosing repeat on day 6, 8, 11, 13 and 15 and co-treated with 5 mg/kg, iv KZR-504 and measured until day 18. Format: organism-based. The settings on record: in vivo.
Series [15] in a line: Toxicity in Balb/c mouse assessed as effect on cage-side observations at 20 mg/kg, iv followed by dosing repeat on day 6, 8, 11, 13 and 15 and co-treated with 5 mg/kg, iv KZR-504 and measured until day 18. Format: organism-based. The settings on record: in vivo.

With `Cc1ccc(CC[C@H](NC(=O)[C@H](Cc2ccccc2)NC(=O)[C@H](CC(C)C)NC(=O)CN2CCCCCC2)C(=O)[C@@]2(C)CO2)cc1`, the result with PBMC [1] was inactive.

For the molecule `COc1ccc(C[C@H](NC(=O)[C@@H](C)NC(=O)[C@H]2CC[C@H](O)CC2)C(=O)N[C@@H](CC2=CCCC2)C(=O)[C@@]2(C)CO2)cc1`, the Ratio IC50 in the series filed under Mus musculus [2] came to 7. Besides, the Activity with PBMC [3] is recorded as 30%; in series [14], “Non-Toxic”; in series [15], “Non-Toxic”. For the same molecule, the clearance in [4] is over 73 mL/min/kg. The result in the series with PBMC [5] and in the series on PBMC [6] was Active. In addition, the inhibition entry (in the series on Mus musculus [7]; in the series on Mus musculus [8]; in the series on Mus musculus [9]; in series [10]; in series [11]; in series [12]) was “Active” each time. The inhibition entry in series [13] is “Active”.

In general, clearance refers to the volume of plasma or blood freed of the substance per unit of time. The low end stands for a low capacity for elimination, the high end for a high capacity for elimination.
